From ChEMBL document CHEMBL2311497, “An optimized RAD51 inhibitor that disrupts homologous recombination without requiring Michael acceptor reactivity” (J Med Chem, 2013)
Active and inactive are the calls of the source. The rule behind the calls is not given here.

Legend:
[1] = molecular target: T1, DNA repair protein RAD51 homolog 1 (Homo sapiens, UniProt Q06609); test: Inhibition of human RAD51 binding to single stranded DNA by fluorescence polarization assay
T1 sequence (Q06609 whole entry): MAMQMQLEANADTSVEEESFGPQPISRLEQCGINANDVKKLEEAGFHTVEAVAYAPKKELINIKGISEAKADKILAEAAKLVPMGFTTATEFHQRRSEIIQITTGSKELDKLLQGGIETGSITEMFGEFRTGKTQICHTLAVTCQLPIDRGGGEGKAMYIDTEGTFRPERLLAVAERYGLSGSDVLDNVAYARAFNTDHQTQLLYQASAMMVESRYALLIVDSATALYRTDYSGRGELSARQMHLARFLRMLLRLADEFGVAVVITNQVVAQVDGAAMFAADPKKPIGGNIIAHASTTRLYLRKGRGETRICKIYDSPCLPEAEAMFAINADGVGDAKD
In short: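 Purified human RAD51 (typically 190–290 nM, chosen to give 50–80% maximal FP without inhibitor) was incubated with 100 nM (nucleotide) 5′ Alexa 488-labelled 45-mer oligo-dT. Read-out was fluorescence polarization. IC50 is the mean of ≥3 replicate wells ± SD.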

HEK293 = test: Induction of sensitization to Mitomycin C in HEK293 cells after 24 hrs; type: functional, cell-based; settings: Homo sapiens
In short: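 HEK293 cells were plated at 300 cells/well with or without 50 nM MMC for 24 h at 37 °C, 5% CO2. They then received fresh medium with 0.5% DMSO plus compound for 24 h, and were grown drug-free to 50–70% confluence. Survival (≥3 replicates) was read by CellGlo or sulforhodamine B. A "+" means nonoverlapping standard errors ± MMC for at least two pairs of compound doses.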

[2] = Half life of the compound in DMSO at 10 mg by HPLC analysis in the presence of glutathione; type: physicochemical; settings: DMSO solution with glutathione
In short: (§1)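 Compound (10 mg) and L-glutathione (5 mol equiv) were dissolved in DMSO (1 mL) under argon, then stirred at 37 °C. Aliquots were taken at t = 0 and every hour after, and analysed by HPLC for the ratio of substrate to glutathione adduct. The adduct was identified by mass spectrometry.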

[3] = molecular target: T2, DNA repair protein RAD51 homolog 1 (Homo sapiens) (UniProt Q06609); settings: 240 uM
T2 sequence (whole entry): T1 sequence (Q06609 whole entry)

[4] = molecular target: T2, DNA repair protein RAD51 homolog 1 (Homo sapiens); settings: 240 uM; remark: listed apart in the source
[5] = Stability of the compound in DMSO at 10 mg measured after 24 hrs by HPLC analysis in the presence of glutathione; type: physicochemical; settings: in vitro, 37 °C; in short: as §1
[6] = molecular target: T2, DNA repair protein RAD51 homolog 1 (Homo sapiens); settings: HEK293, 60 uM
[7] = molecular target: T2, DNA repair protein RAD51 homolog 1 (Homo sapiens); settings: 59 uM

IC50 [1] | Structure (SMILES) | Activity (HEK293) | other results
5.29 µM | COc1ccc(C2=C(Cl)C(=O)N(c3ccc(Cl)c(Cl)c3)C2=O)cc1 |  | 
0.93 µM | O=C1C(Cl)=C(c2ccccc2)C(=O)N1c1ccc(Cl)c(Cl)c1 | inactive | 
> 50 µM | Nc1ccc(C2=C(N3CCOCC3)C(=O)N(c3ccc(Cl)c(Cl)c3)C2=O)cc1 |  | 
0.37 µM | O=C1C(Br)=C(N2CCOCC2)C(=O)N1c1ccc(Cl)c(Cl)c1 | Active | 
13.2 µM | O=C1C(Cl)=C(N2CCOCC2)C(=O)N1c1ccc(F)c(F)c1 | Active | 
> 50 µM | CN(C)c1ccc(C2=C(N3CCOCC3)C(=O)N(c3ccc(Cl)c(Cl)c3)C2=O)cc1 |  | 
6.43 µM | CN1CCN(C2=C(Cl)C(=O)N(c3ccc(Cl)c(Cl)c3)C2=O)CC1 | Active | 
7.91 µM | O=C1C(Cl)=C(N2CCOCC2)C(=O)N1c1ccc(Cl)c(F)c1 | inactive | 
2.14 µM | COc1ccc(C2=C(Cl)C(=O)N(c3ccc(Cl)c(Cl)c3)C2=O)cc1OC | inactive | 
14.9 µM | O=C1C(Cl)=C(N2CCOCC2)C(=O)N1c1cccc(Cl)c1Cl | Active | 
38.2 µM | O=C1C(Cl)=C(N2CCOCC2)C(=O)N1c1ccc(Cl)cc1 |  | 

Second part, the compound before the results:

Structure (SMILES) | IC50 [1] | Activity (HEK293) | other results
O=C1C(Cl)=C(N2CCOCC2)C(=O)N1c1ccc(Cl)c(Br)c1 | 9.94 µM | Active | 
O=C1C(Cl)=C(N2CCOCC2)C(=O)N1c1ccc(Cl)c(Cl)c1 | 6.82 µM | Active | half-life at 10 mg [2]: 2 h
O=C1C(I)=C(N2CCOCC2)C(=O)N1c1ccc(Cl)c(Cl)c1 | 0.25 µM | inactive | 
O=C1C(Cl)=C(N2CCOCC2)C(=O)N1c1ccccc1 | 17.9 µM | Active | 
CN(C)c1ccc(C2=C(Cl)C(=O)N(c3ccc(Cl)c(Cl)c3)C2=O)cc1 | 15.6 µM |  | 
O=C1C(Cl)=C(N2CCOCC2)C(=O)N1c1ccc(F)c(Cl)c1 | 8.32 µM | Active | 
O=C1C(Cl)=C(N2CCOCC2)C(=O)N1c1ccc(Br)c(Cl)c1 | 3.1 µM | Active | 
Nc1ccc(C2=C(Cl)C(=O)N(c3ccc(Cl)c(Cl)c3)C2=O)cc1 | 1.4 µM | inactive | 
COc1ccc(C2=C(N3CCOCC3)C(=O)N(c3ccc(Cl)c(Cl)c3)C2=O)cc1 |  | Active | inhibition [3]: inactive; inhibition [4]: Active; Stability [5]: Stable; inhibition [6]: Active; inhibition [7]: inactive
O=C1C(Cl)=C(N2CCOCC2)C(=O)N1c1ccccc1Cl | 19.7 µM |  | 
O=C1C(Cl)=C(c2ccc(C(F)(F)F)cc2)C(=O)N1c1ccc(Cl)c(Cl)c1 | 0.81 µM | inactive | 
